Drawing on ChEMBL document CHEMBL1156179 (J Med Chem, 2010), this text covers Ki and Ratio Ki for 6 compounds.

One assay concerns the target Adenosine receptor A2a (Homo sapiens, UniProt P29274). Description: Displacement of [3H]NECA from human cloned adenosine A2a receptor expressed in CHO cells. The assay is classed as cell-based. The gist of the method:
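hA2A-CHO membranes, prepared by two-step centrifugation, were incubated with 30 nM [3H]NECA, 50 μg protein and graded compound under the A1 binding conditions. Nonspecific binding with 100 μM R-PIA.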

For the next assay, the species on record is Homo sapiens. Nature of the assay: Selectivity ratio of Ki for human adenosine A2A receptor to Ki for human adenosine A3.
In assay [1] the target is Adenosine receptors; A1 & A3 (Homo sapiens) (UniProt P30542+P0DMS8). Description: Selectivity ratio of Ki for human adenosine A1 receptor to Ki for human adenosine A3.
Another assay deals with T1, Adenosine receptor A2b (Homo sapiens, UniProt P29275).
T1 sequence (P29275 whole entry): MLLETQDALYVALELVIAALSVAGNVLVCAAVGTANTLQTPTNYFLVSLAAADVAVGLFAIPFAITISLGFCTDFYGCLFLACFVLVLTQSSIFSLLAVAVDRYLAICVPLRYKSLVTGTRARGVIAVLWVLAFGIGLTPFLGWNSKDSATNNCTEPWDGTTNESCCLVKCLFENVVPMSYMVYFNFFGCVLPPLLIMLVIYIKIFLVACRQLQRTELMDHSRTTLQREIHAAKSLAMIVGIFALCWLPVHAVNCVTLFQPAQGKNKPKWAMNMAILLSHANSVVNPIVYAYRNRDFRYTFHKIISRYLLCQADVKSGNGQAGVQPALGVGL
Nature of the assay: Antagonist activity at human cloned adenosine A2b receptor expressed in CHO cells assessed as inhibition of NECA-stimulated cAMP accumulation. The assay is classed as functional, cell-based. The gist of the method: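 Membranes from CHO cells with hA2B receptor, prepared by a single 30 min spin at 54000g and resuspended in 50 mM Tris/HCl pH 7.4, used fresh. Antagonist inhibition of NECA-stimulated adenylyl cyclase gave IC50 by Hill fit; Ki from Cheng–Prusoff.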
In general terms: Changes in cAMP serve as a functional read-out for many G protein-coupled receptors.

A further assay addresses T2, Adenosine receptor A1 (Homo sapiens, UniProt P30542).
T2 sequence (P30542 whole entry): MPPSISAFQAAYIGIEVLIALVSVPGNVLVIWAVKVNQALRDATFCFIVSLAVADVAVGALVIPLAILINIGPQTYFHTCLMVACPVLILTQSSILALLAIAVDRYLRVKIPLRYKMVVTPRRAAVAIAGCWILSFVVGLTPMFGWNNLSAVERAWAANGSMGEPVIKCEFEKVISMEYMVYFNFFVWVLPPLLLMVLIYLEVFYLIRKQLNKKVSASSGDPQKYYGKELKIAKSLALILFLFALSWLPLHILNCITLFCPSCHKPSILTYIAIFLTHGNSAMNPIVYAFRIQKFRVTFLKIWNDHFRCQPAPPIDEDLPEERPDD
Description: Displacement of [3H]CCPA from human cloned adenosine A1 receptor expressed in CHO cells. The assay is classed as cell-based. The gist of the method:
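CHO membranes with hA1 receptor, from 1000g 4 min spin then 100000g 30 min. Incubated 3 h at 25 °C with 1 nM [3H]CCPA, 0.2 U/mL adenosine deaminase, 20 μg protein in 50 mM Tris/HCl pH 7.4 and graded compound. Nonspecific binding with 1 mM theophylline.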
(In general: Displacement assays read how much labelled ligand stays bound in the presence of the test substance.)

A further assay addresses T3, Adenosine receptor A3 (Homo sapiens, UniProt P0DMS8).
T3 sequence (P0DMS8 whole entry): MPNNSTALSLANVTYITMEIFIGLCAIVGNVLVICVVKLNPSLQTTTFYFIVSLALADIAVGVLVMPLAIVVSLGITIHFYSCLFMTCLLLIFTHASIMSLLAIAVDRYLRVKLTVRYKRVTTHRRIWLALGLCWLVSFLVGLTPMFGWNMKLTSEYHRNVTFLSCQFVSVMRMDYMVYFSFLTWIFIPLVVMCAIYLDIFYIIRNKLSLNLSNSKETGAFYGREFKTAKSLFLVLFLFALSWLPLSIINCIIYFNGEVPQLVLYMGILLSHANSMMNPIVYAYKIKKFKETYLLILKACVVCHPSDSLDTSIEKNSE
Nature of the assay: Displacement of [3H]NECA from human cloned adenosine A3 receptor expressed in CHO cells. The assay is classed as cell-based.

Sequence of Adenosine receptor A2a (P29274 whole entry): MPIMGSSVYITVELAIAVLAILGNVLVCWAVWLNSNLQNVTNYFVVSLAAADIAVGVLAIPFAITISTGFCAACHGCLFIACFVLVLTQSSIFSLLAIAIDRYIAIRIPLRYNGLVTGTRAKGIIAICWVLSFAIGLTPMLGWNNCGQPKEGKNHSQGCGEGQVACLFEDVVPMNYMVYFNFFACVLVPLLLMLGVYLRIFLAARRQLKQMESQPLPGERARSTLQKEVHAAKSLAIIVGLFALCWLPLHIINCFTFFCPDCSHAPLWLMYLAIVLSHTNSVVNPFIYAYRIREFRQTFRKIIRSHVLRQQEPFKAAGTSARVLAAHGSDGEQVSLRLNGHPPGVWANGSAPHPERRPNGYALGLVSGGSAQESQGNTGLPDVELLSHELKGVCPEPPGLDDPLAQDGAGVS

As a reminder, the Ki is the dissociation constant of the complex between target and ligand, obtained from inhibition or displacement. Regarding `Nc1nc2nn(CCc3ccccc3)cc2c2nc(-c3ccc(F)cc3)nn12`, the Ki was 127 nM on Adenosine receptor A2a, greater than 10000 nM at Adenosine receptor A2b, 39.1 nM on Adenosine receptor A1 and 50.6 nM at Adenosine receptor A3. In addition, the Ratio Ki in the assay filed under Homo sapiens was 2.51; in assay [1] it was 0.773.

Consider `CCn1ncc2c1nc(N)n1nc(-c3ccc(Cl)cc3)nc21`, for which the Ki on Adenosine receptor A2a was 83.8 nM; at Adenosine receptor A2b, greater than 10000 nM; on Adenosine receptor A1 it was 121 nM; on Adenosine receptor A3, 565 nM. Besides, the results for the Ratio Ki (in the assay filed under Homo sapiens; in assay [1]) were 0.15 and 0.21, respectively.

For the compound `Cn1cc2c(nc(NC(=O)Cc3ccccc3)n3nc(-c4ccc(Br)cc4)nc23)n1`, the Ki is greater than 100000 nM at Adenosine receptor A2a, greater than 10000 nM at Adenosine receptor A2b, 24400 nM on Adenosine receptor A1 and 0.345 nM on Adenosine receptor A3. The Ratio Ki in the assay listed under Homo sapiens was greater than 290000; in assay [1] it was 70700.

As to `Cn1cc2c(nc(N)n3nc(-c4ccc([N+](=O)[O-])cc4)nc23)n1`, the Ki on Adenosine receptor A2a is greater than 10000 nM; at Adenosine receptor A2b it was greater than 10000 nM; at Adenosine receptor A1 it was greater than 300000 nM; on Adenosine receptor A3, 655 nM. The Ratio Ki in the assay listed under Homo sapiens was greater than 15.3; in assay [1], greater than 458.

On to `Cn1cc2c(nc(NC(=O)Cc3ccccc3)n3nc(-c4ccc([N+](=O)[O-])cc4)nc23)n1`, for which the Ki is 23900 nM at Adenosine receptor A2a, greater than 10000 nM on Adenosine receptor A2b, 23200 nM at Adenosine receptor A1 and 0.624 nM on Adenosine receptor A3. Besides, the Ratio Ki in the assay filed under Homo sapiens stood at 38300; in assay [1], 37200.

In the case of `Cn1cc2c(nc(NC(=O)c3ccccc3)n3nc(-c4ccccc4)nc23)n1`, the Ki on Adenosine receptor A2a is 324 nM; on Adenosine receptor A2b it was greater than 10000 nM; at Adenosine receptor A1 it was 622 nM; on Adenosine receptor A3, 5 nM. The Ratio Ki in the assay filed under Homo sapiens is 64.8; in assay [1] it was 124.
